Compound activity deposited in PubChem BioAssay by several laboratories.
Shown are actives, neighbours in structure and some others; about 4.1% of the full set was active somewhere.
Redox H2O2 prof – compounds producing H2O2 with reducing agent – biochemical, NIH compound library profiling, artefact control for MLSCN library redox annotation, primary screen; actives 0.03% (n = 200,000); activation, % at 10 µM; DTT-dependent redox cycling H2O2, phenol red/HRP absorbance; 100% = 100 µM peroxide control, 0% = buffer;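 active means activation of at least 50% relative to the plate's high and low controls in the primary single-dose screen; inactive means activation below 50%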;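 further: compound incubated with DTT at 0.8 mM final as the reducing agent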
Autophagy HCS – alters autophagy in cells; MEF GFP-LC3 puncta imaging; test concentration mostly 10 µM; calls only at 10 µM (by protocol); actives 0.98% (n = 190,000);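 active means percentage of spot-positive cells more than 3 SD above its plate mean, without a fluorescence outlier flag or 80% toxicity; inconclusive means no clear call, values can overlap the other calls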;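 further: spot-positive cell cutoff set from DMSO-treated cells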
KCC2 mod – modulators of human KCC2 chloride dependent transport. KCC2 cells, thallium flux FluoZin-2 fluorescence. actives 2.2% (n = 190,000). B-score of Tl+ flux slope (higher = more flux/activation; lower = inhibition) at 10 µM. Q9H2X9;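 active means thallium flux slope and its plate-corrected score both differing from the plate sample mean at a set confidence after two filtering rounds, in either direction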;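 further: slope of fluorescence scaled to starting intensity during 10 to 20 s after thallium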
Target sequence (Q9H2X9 whole entry, looked up): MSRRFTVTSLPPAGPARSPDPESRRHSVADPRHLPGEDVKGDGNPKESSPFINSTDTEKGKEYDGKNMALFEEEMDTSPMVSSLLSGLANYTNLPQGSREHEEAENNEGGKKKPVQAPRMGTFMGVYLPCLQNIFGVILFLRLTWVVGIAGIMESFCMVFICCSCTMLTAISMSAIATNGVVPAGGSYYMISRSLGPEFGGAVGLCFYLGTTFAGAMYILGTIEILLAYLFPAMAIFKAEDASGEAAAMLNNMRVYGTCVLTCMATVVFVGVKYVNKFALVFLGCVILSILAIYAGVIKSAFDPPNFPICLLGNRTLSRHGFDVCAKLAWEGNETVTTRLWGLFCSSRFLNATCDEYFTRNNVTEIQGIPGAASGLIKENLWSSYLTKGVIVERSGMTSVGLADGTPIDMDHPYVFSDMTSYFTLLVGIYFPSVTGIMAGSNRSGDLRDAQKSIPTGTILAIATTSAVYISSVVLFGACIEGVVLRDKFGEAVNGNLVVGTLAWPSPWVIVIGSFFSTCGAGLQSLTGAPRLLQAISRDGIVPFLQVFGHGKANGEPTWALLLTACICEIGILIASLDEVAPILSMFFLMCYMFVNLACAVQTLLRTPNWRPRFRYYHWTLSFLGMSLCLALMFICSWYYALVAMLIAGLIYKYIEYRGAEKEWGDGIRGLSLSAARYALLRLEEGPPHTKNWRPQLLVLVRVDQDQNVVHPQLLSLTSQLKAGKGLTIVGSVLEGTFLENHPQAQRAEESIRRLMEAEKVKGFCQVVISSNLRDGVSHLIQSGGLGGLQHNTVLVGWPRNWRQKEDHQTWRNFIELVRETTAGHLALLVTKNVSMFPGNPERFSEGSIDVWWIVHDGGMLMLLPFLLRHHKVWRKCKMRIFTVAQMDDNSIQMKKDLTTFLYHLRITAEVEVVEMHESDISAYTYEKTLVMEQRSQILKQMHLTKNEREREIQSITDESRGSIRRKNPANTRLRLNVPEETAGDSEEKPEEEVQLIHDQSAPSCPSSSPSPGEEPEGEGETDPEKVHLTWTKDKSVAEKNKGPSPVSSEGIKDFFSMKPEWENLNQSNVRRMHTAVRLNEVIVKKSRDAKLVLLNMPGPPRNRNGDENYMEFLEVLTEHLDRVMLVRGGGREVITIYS
ROMK mod – modulators of human ROMK potassium channel; B-score at 10 µM; Tet-inducible ROMK, thallium flux fluorescence; actives lie on both sides; actives 2% (n = 130,000);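 active means signal ratio slope over the read window, or its plate-corrected B-score, at least 3 SD from the plate mean, either direction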;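 further: B-score of the F/F0 ratio slope over 7 to 12 s after thallium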
Dynein transport – blocks dynein driven cargo transport along microtubules | 3617.4 mouse cells, GR-EGFP nuclear translocation imaging; test concentration mostly 20 µM; stimulated with dexamethasone, 1 µM; hits give low values | actives 0.47% (n = 220,000) | z-score, hits read low;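 active means plate z-score of nuclear minus cytoplasmic receptor signal below a set negative limit, without overly bright fluorescence or cell loss, cut at about -3.5 in these data, passing the limit was not always enough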;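 further: z-score of nuclear minus cytoplasmic ring GR-EGFP intensity difference per well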
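Also added: dexamethasone, 1.0 µM final. Medium: tet-free, stripped-serum medium. Detection: fixed, Hoechst-stained cells imaged at 10x for EGFP. Read-out: nuclear-to-cytoplasmic GR-EGFP distribution per well. Times: induction 48 h, compound 1 h, agonist 30 min.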
KCC2 secondary – KCC2 (human) modulation, secondary assay; shares compounds with KCC2 mod; HEK293-KCC2, thallium flux, FluoZin2 fluorescence; hits give high values; normalised thallium flux (F/F0 slope) at 10 µM; actives 15% (n = 3,700); AID 1713;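 active means thallium flux slope above the same plate's solvent-only control mean plus 3 SD; inconclusive means the two replicate wells disagree; inactive means no significant difference from solvent-only control wells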
KCC2 bumet counter – bumetanide-insensitive thallium flux in KCC2 cells with ouabain, counter-screen | shares compounds with KCC2 mod | HEK293-KCC2 + bumetanide/ouabain, thallium flux FluoZin2; hits give high values | normalized thallium flux at 10 µM | actives 49% (n = 3,700);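 active means thallium entry rate above the same plate's blocked-transporter control wells by more than 3 SD; inconclusive means the two repeat wells disagree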;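 further: raw slope of fluorescence over initial fluorescence between 10 and 20 s after thallium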
KCC2 sec2 – KCC2 (human) modulation, second secondary assay | shares compounds with KCC2 mod | HEK293-KCC2, thallium flux FluoZin2 fluorescence; actives lie on both sides; F/F0 rise rate, 10–20 s post-thallium | normalized thallium flux at 10 µM | actives 23% (n = 3,700) | AID 1715;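 active means thallium flux slope more than 3 SD above or below the plate's solvent-only control mean, mostly below; inconclusive means the two repeat wells disagreed; inactive means no significant shift from solvent-only controls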;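 further: raw slope with 0.1% DMSO as baseline and bumetanide as block control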
HEK counter1 – counter-screen for KCC2 modulators: effect in parental HEK293 cells; thallium flux rate (normalised fluorescence) at 10 µM; shares compounds with KCC2 mod; actives 46% (n = 3,700); thallium flux FluoZin2, ouabain; baseline-ratio fluorescence slope, 10–20 s after thallium;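 active means thallium flux rate significantly above the same plate's solvent-only control wells, beyond their mean plus 3 SD; inconclusive means the two replicate wells gave conflicting results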
KCC2 ouabain – confirmation of human KCC2 modulators with ouabain; raw Tl+ flux slope (below DMSO = inhibition, above = activation) at 10 µM; shares compounds with KCC2 mod; actives 48% (n = 3,700); HEK293-KCC2, thallium flux FluoZin2 fluorescence; bidirectional: low = inhibitor, high = activator; AID 1717;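 active means thallium flux slope beyond 3 SD from same-plate DMSO control mean in most replicates, usually higher, sometimes lower; inconclusive means repeat tests gave conflicting results; inactive means no significant difference from controls in most replicates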;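 further: slope of initial-normalized fluorescence between seconds 10 and 20 after thallium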
HEK counter2 – parental HEK flux effect, counter-screen 2; actives 33% (n = 3,700); shares compounds with KCC2 mod; HEK293 parental, thallium flux FluoZin-2 fluorescence slope; thallium flux slope at 10 µM;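 active means thallium flux slope above the same plate's solvent-control mean plus 3 SD in both duplicate wells; inconclusive means duplicate wells that disagreed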;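 further: run without ouabain in cells lacking the KCC2 cotransporter; slope of fluorescence scaled to its starting value between 10 and 20 s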
* hit, by the source's call; i = inactive; ? = inconclusive; · = no result shown.

SMILES	Redox H2O2 prof	Autophagy HCS	KCC2 mod	ROMK mod	Dynein transport	KCC2 secondary	KCC2 bumet counter	KCC2 sec2	HEK counter1	KCC2 ouabain	HEK counter2
Cc1ccsc1/C=N/NC(=O)c1ccc2c(c1)OCCO2	·	·	0.54	·	0.85	·	·	·	·	·	·
CCCn1c(=O)c(C(=O)NNS(=O)(=O)c2ccc(Cl)cc2)c(O)c2ccccc21	3	i	-0.015	-0.01	-0.25	·	·	·	·	·	·
Cc1ccc(-c2nn(-c3ccccc3)cc2/C=N/n2c(-c3cccs3)n[nH]c2=S)cc1	·	·	4.6*	-0.037	-0.43	0.011	0.0094*	0.03	0.018*	0.021	0.012
Cc1nonc1NC(=O)CSc1nc(C2CCCCC2)nc2ccccc12	-1	i	-6.1*	·	-0.75	?	0.0063	0.031	0.0072	0.015*	0.01
NC(=O)C1CCN(C(=O)/C=C/c2ccco2)CC1	-1	i	0.56	0.18	-0.8	·	·	·	·	·	·
O=C1C2Sc3[nH]c(=O)sc3C(c3ccccc3)C2C(=O)N1c1ccc(Cl)cc1 (stereo unspecified)	1	i	-9.8*	·	-0.66	0.0066	0.013*	0.024*	0.01*	0.011*	0.011
CCOc1cccc2sc(NC(=O)c3ccc(Br)s3)nc12	-1	i	32*	·	1.1	?	0.056*	0.049*	0.034*	0.038*	0.032*
COc1ccc(Cn2c(=S)[nH]c3ccccc32)cc1	0	i	11*	-0.01	0.45	0.0072	0.0099*	0.031	0.013*	?	0.012*
Cc1ccccc1Cn1nc(C)c(NC(=O)/C=C/c2cnn(C)c2C)c1C	0	i	1.1	0.29	-0.95	·	·	·	·	·	·
CCCCCCCC(=O)NNC(=O)c1c(O)c2ccccc2[nH]c1=O	·	·	0.59	·	0.28	·	·	·	·	·	·
O=C(Cn1[nH]c(=O)c2ccccc2c1=O)NC1CCCCCC1	0	i	-0.38	0.31	0.3	·	·	·	·	·	·
O=[N+]([O-])c1ccc(CSc2nnc(SCc3ccccc3)s2)cc1	0	i	-5.4*	·	0.46	0.0066	0.0048	0.024*	0.0069	0.014*	0.0093
CCOP(=O)(OCC)C(Nc1ccc(C)cc1)c1ccco1 (stereo unspecified)	0	i	0.39	0.24	-0.41	·	·	·	·	·	·
CC(=O)c1cccc(NC(=S)NC(=O)c2ccccc2Cl)c1	0	i	5.4*	·	-0.27	0.008	0.026*	0.034	0.017*	0.028*	0.013*
Brc1ccc(-c2csc(-c3c[nH]c4ccccc34)n2)cc1	2	i	·	·	-0.48	·	·	·	·	·	·
Cc1ccc(NC(=O)NCC2CCN(Cc3cccc(Cl)c3)CC2)c(Cl)c1	-2	i	0.25	-1.3	-0.98	·	·	·	·	·	·
CCOCCCNC(=O)C(c1ccc(C)cc1)N(Cc1cccs1)C(=O)c1ccccc1O (stereo unspecified)	-2	i	0.023	-0.048	0.54	·	·	·	·	·	·
CN(C(=S)NC(=O)C1(C)CC1(Cl)Cl)c1ccccc1 (stereo unspecified)	0	i	5.1*	0.38	0.65	0.022*	0.026*	?	0.02*	0.027*	0.02*
CCOC(=O)NC(=S)Nc1ccc(C(C)(C)C)cc1	·	·	139*	-0.06	-0.019	0.026*	0.085*	0.039	0.065*	0.067*	0.02*
Cc1c(NC(=O)/C(C#N)=C/c2ccc(-c3cc(Cl)ccc3Cl)o2)c(=O)n(-c2ccccc2)n1C	1	i	-0.48	·	-0.4	·	·	·	·	·	·
O=C(N/N=C/c1c[nH]c2ccccc12)C1COc2ccccc2O1 (stereo unspecified)	0	i	-1.8	·	0.094	·	·	·	·	·	·
CCN1C(=O)c2ccccc2Sc2ccc(C(=O)NCCCN3CCOCC3)cc21	1	i	-0.61	0.15	-0.098	·	·	·	·	·	·
NNC(=O)COc1ccc(C(F)(F)F)cc1	-2	i	1.2	0.14	0.41	·	·	·	·	·	·
O/C(=C\c1ccc2ccccc2n1)c1ccc(O)cc1O	1	i	-5.1*	-1.4	-0.78	0.0058*	0.0055	0.029	0.0075	0.014*	0.011
CC(=O)c1cccc(N(C(=O)Cn2nnc3ccccc32)C(C(=O)NC2CCCCC2)c2cn(C)nc2C)c1 (stereo unspecified)	0	i	·	1.4	0.33	0.011	?	0.033	0.0075	0.021	?
SMILES	Redox H2O2 prof	Autophagy HCS	KCC2 mod	ROMK mod	Dynein transport	KCC2 secondary	KCC2 bumet counter	KCC2 sec2	HEK counter1	KCC2 ouabain	HEK counter2
NC1=NC(=Nc2cccc(S(N)(=O)=O)c2)c2ccccc21	·	·	·	·	-0.047	·	·	·	·	·	·
O=C(O)CCn1c(-c2ccccc2)cc2ccccc21	0	i	-6.4*	0.69	-0.6	0.0066	0.007	0.028	0.007	0.013*	0.0096
CC(C)(C)NC(=O)C(=O)NNC(=O)C12CC3CC(CC(C3)C1)C2	-5	i	5.9*	0.042	-0.7	?	0.045*	0.036*	0.029*	0.038*	0.023*
COc1ccc(CNC(=O)C(C)Sc2ccc(C)cc2)cc1 (stereo unspecified)	-1	i	-1.1	-0.58	1.1	·	·	·	·	·	·
Cc1ccc2[nH]c(=S)cc(C)c2c1	1	i	21*	1.2	-0.34	0.011	?	0.038	?	?	0.019*
Cc1cc(NC(=O)CCC(=O)N(Cc2ccco2)C2(C(=O)NC3CCCCC3)CCN(C)CC2)no1	3	i	-5.9*	·	-1.3	0.0056	0.0049	0.033	0.0073	0.019	0.011
CC(C)(C)/C(O)=C/c1nc2ccccc2[nH]c1=O	0	i	0.47	·	0.2	·	·	·	·	·	·
Cc1ccc(-n2cccc2/C=C2\C(=N)N3N=C(C(C)C)SC3=NC2=O)cc1	-1	i	7.1*	0.41	-0.78	0.0068	0.037*	?	0.03*	0.031*	0.017*
Cc1ccc(-c2cc(=O)c3cc(C)ccc3[nH]2)cc1	1	i	1.1	1.6	0.55	·	·	·	·	·	·
Cc1ccc(SC[C@H](CC(C)C)N2CCN(CCc3ccccc3)CCC2=O)cc1	·	·	-4.4*	·	1.2	0.0079	0.0053	0.032	0.0071	0.017*	0.0097
CC(=O)c1cccc(NC(=S)NC(=O)Cc2ccccc2)c1	0	i	6.2*	0.023	0.21	0.0079	0.0091*	?	0.01*	0.02	?
CCOc1ccccc1N1CN(C2CCCCC2)CNC1=S	·	·	0.95	·	-0.4	·	·	·	·	·	·
